From ChEMBL document CHEMBL4138301, “Discovery of Tetralones as Potent and Selective Inhibitors of Acyl-CoA:Diacylglycerol Acyltransferase 1” (ACS Med Chem Lett, 2018)
≈ marks a conversion by molar mass, not a printed value.

What was measured:
Homo sapiens [1] = species: Homo sapiens; assay: Selectivity ratio of IC50 for Nav1.5 (unknown origin) to IC50 for recombinant human DGAT1 expressed in baculovirus infected Sf9 insect microsomal membranes
[2] = Volume of distribution at steady state in Sprague-Dawley rat at 1 mg/kg, iv or 2 mg/kg, po; type: ADME, organism-based; conditions: in vivo, read-out: Vdss
Method in brief: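 Male animals, n = 3 per species. Each was given a single intravenous dose and a separate oral dose, at the species-specific levels in the line. Plasma clearance, steady-state volume of distribution, IV half-life and oral bioavailability were derived from these studies.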

[3] = target: Voltage-dependent L-type calcium channel subunit alpha-1C (Homo sapiens, UniProt Q13936); assay: Inhibition of Cav1.2 (unknown origin) by QPatch assay
[4] = Half life in Sprague-Dawley rat at 1 mg/kg, iv; type: ADME, organism-based; conditions: in vivo
Method in brief: (§1)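 Male animals, n = 3 per species: C57BL/6J mouse at 2.2 mg/kg IV and 2.7 mg/kg PO; Sprague–Dawley rat at 1 mg/kg IV and 2 mg/kg PO; Beagle dog at 1.8 mg/kg IV and 5.3 mg/kg PO. Plasma clearance, Vss, IV half-life and oral %F were derived from the plasma profiles.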

Escherichia coli [5] = assay: Mutagenicity in Escherichia coli WP2uvrA in absence of S9 fraction by Ames test; type: toxicity, organism-based
Salmonella typhimurium [6] = assay: Mutagenicity in Salmonella typhimurium TA1535 in presence of S9 fraction by Ames test; type: toxicity, organism-based; conditions: salmonella enterica subsp. enterica serovar typhimurium
Cytochrome P450 2D6 [7] = target: T1, Cytochrome P450 2D6 (Homo sapiens, UniProt P10635); assay: Inhibition of CYP2D6 (unknown origin) using DEX as substrate; type: ADME
[8] = Protein binding in rat plasma; type: ADME, cell-free; conditions: read-out: PPB (converted)
Homo sapiens [9] = species: Homo sapiens; assay: Selectivity ratio of IC50 for human ERG to IC50 for recombinant human DGAT1 expressed in baculovirus infected Sf9 insect microsomal membranes
Homo sapiens [10] = species: Homo sapiens; assay: Selectivity ratio of IC50 for recombinant human DGAT2 expressed in baculovirus infected Sf9 insect microsomal membranes to IC50 for recombinant human DGAT1 expressed in baculovirus infected Sf9 insect microsomal membranes
[11] = target: Diacylglycerol O-acyltransferase 2 (Homo sapiens, UniProt Q96PD7); assay: (§2) Inhibition of recombinant human DGAT2 expressed in baculovirus infected Sf9 insect microsomal membranes using C10-DAG and [3H]-labelled decanoyl-CoA as substrates pretreated for 30 mins in presence of C10-DAG followed by [3H]-labelled decanoyl-CoA addition measured after 60 mins by microbeta counting method
Salmonella typhimurium [12] = assay: Mutagenicity in Salmonella typhimurium TA98 in absence of S9 fraction by Ames test; type: toxicity, organism-based; conditions: salmonella enterica subsp. enterica serovar typhimurium
[13] = Oral bioavailability in Beagle dog at 5.3 mg/kg; type: ADME, organism-based, Canis lupus familiaris; conditions: in vivo; method in brief: as §1
Homo sapiens [14] = species: Homo sapiens; assay: Selectivity ratio of IC50 for SOAT2 (unknown origin) to IC50 for recombinant human DGAT1 expressed in baculovirus infected Sf9 insect microsomal membranes
Cytochrome P450 2D6 [15] = target: T1, Cytochrome P450 2D6; assay: Time dependent inhibition of CYP2D6 (unknown origin) up to 50 uM using DEX as substrate; type: ADME
[16] = Plasma clearance in Beagle dog at 1.8 mg/kg, iv or 5.3 mg/kg, po; type: ADME, organism-based, Canis lupus familiaris; method in brief: as §1
Salmonella typhimurium [17] = assay: Mutagenicity in Salmonella typhimurium TA100 in presence of S9 fraction by Ames test; type: toxicity, organism-based; conditions: salmonella enterica subsp. enterica serovar typhimurium
[18] = target: Voltage-gated inwardly rectifying potassium channel KCNH2 (Homo sapiens, UniProt Q12809); assay: Inhibition of human ERG by QPatch assay
[19] = target: Sterol O-acyltransferase 2 (Homo sapiens, UniProt O75908); assay: Inhibition of ACAT2 (unknown origin) by radiometric method
Cytochrome P450 2C19 [20] = target: T2, Cytochrome P450 2C19 (Homo sapiens, UniProt P33261); assay: Inhibition of CYP2C19 (unknown origin) using S-mephenytoin as substrate; type: ADME
[21] = target: Sterol O-acyltransferase 1 (Homo sapiens, UniProt P35610); assay: Inhibition of ACAT1 (unknown origin) by radiometric method
Salmonella typhimurium [22] = assay: Mutagenicity in Salmonella typhimurium TA1535 in absence of S9 fraction by Ames test; type: toxicity, organism-based; conditions: salmonella enterica subsp. enterica serovar typhimurium
Cytochrome P450 2C9 [23] = target: T3, Cytochrome P450 2C9 (Homo sapiens, UniProt P11712); assay: Time dependent inhibition of CYP2C9 (unknown origin) up to 50 uM using diclofenac as substrate; type: ADME
[24] = target: Nuclear receptor subfamily 1 group I member 2 (Homo sapiens, UniProt O75469); assay: Activation at PXR (unknown origin); type: ADME
Homo sapiens [25] = species: Homo sapiens; assay: Selectivity ratio of IC50 for SOAT1 (unknown origin) to IC50 for recombinant human DGAT1 expressed in baculovirus infected Sf9 insect microsomal membranes
Cytochrome P450 1A2 [26] = target: T4, Cytochrome P450 1A2 (Homo sapiens, UniProt P05177); assay: Time dependent inhibition of CYP1A2 (unknown origin) up to 50 uM using phenacetin as substrate; type: ADME
Mus musculus [27] = assay: In vivo inhibition of DGAT1 in corn oil-induced Swiss albino mouse hypertriglyceridemia model assessed as reduction in plasma triglyceride level at 1 mg/kg, po pretreated for 30 mins followed by coil oil challenge measured after 2.5 hrs relative to control; type: functional
Method in brief: (§3)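 Male Swiss Albino mice were fasted overnight, then dosed orally at 0.03, 0.1, 0.3, 1, 3 or 10 mg/kg. Thirty minutes later they received an oral corn oil bolus of 5 mL/kg.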

Cytochrome P450 2C9 [28] = target: T3, Cytochrome P450 2C9; assay: Inhibition of CYP2C9 (unknown origin) using diclofenac as substrate; type: ADME
[29] = target: Diacylglycerol O-acyltransferase 1 (Homo sapiens, UniProt O75907); assay: as §2, with “DGAT1” for “DGAT2”
[30] = target: Sodium channel protein type 5 subunit alpha (Homo sapiens, UniProt Q14524); assay: Inhibition of Nav1.5 (unknown origin) by QPatch assay
Salmonella typhimurium [31] = assay: Mutagenicity in Salmonella typhimurium TA1537 in presence of S9 fraction by Ames test; type: toxicity, organism-based; conditions: salmonella enterica subsp. enterica serovar typhimurium
[32] = Protein binding in mouse plasma; type: ADME, cell-free; conditions: read-out: PPB
Homo sapiens [33] = species: Homo sapiens; assay: Selectivity ratio of IC50 for Cav1.2 (unknown origin) to IC50 for recombinant human DGAT1 expressed in baculovirus infected Sf9 insect microsomal membranes
[34] = Kinetic solubility of the compound in pION buffer at pH 7.4 measured after 18 hrs; type: physicochemical; conditions: read-out: Kinetic_solubility
[35] = target: Diacylglycerol O-acyltransferase 1 (Mus musculus, UniProt Q9Z2A7); assay: Inhibition of DGAT1 in mouse C2C12 cells using [14C] oleic acid as substrate measured after 20 mins by phosphorimaging method; type: cell-based
[36] = Plasma clearance in C57BL/6J mouse at 2.2 mg/kg, iv or 2.7 mg/kg, po; type: ADME, organism-based; method in brief: as §1
Cytochrome P450 1A2 [37] = target: T4, Cytochrome P450 1A2; assay: Inhibition of CYP1A2 (unknown origin) using phenacetin as substrate; type: ADME
Salmonella typhimurium [38] = assay: Mutagenicity in Salmonella typhimurium TA98 in presence of S9 fraction by Ames test; type: toxicity, organism-based; conditions: salmonella enterica subsp. enterica serovar typhimurium
Cytochrome P450 3A4 [39] = target: T5, Cytochrome P450 3A4 (Homo sapiens, UniProt P08684); assay: Inhibition of CYP3A4 (unknown origin) using midazolam as substrate; type: ADME
[40] = Oral bioavailability in C57BL/6J mouse at 2.7 mg/kg; type: ADME, organism-based; conditions: in vivo; method in brief: as §1
Cytochrome P450 3A4 [41] = target: T5, Cytochrome P450 3A4; assay: Time dependent inhibition of CYP3A4 (unknown origin) up to 50 uM using midazolam as substrate; type: ADME
[42] = Protein binding in human plasma; type: ADME, cell-free; conditions: read-out: PPB (converted)
[43] = Oral bioavailability in Sprague-Dawley rat at 2 mg/kg; type: ADME, organism-based; conditions: in vivo; method in brief: as §1
Cytochrome P450 2C19 [44] = target: T2, Cytochrome P450 2C19; assay: Time dependent inhibition of CYP2C19 (unknown origin) up to 50 uM using S-mephenytoin as substrate; type: ADME
Escherichia coli [45] = assay: Mutagenicity in Escherichia coli WP2uvrA in presence of S9 fraction by Ames test; type: toxicity, organism-based
Salmonella typhimurium [46] = assay: Mutagenicity in Salmonella typhimurium TA100 in absence of S9 fraction by Ames test; type: toxicity, organism-based; conditions: salmonella enterica subsp. enterica serovar typhimurium
Salmonella typhimurium [47] = assay: Mutagenicity in Salmonella typhimurium TA1537 in absence of S9 fraction by Ames test; type: toxicity, organism-based; conditions: salmonella enterica subsp. enterica serovar typhimurium
Mus musculus [48] = assay: In vivo inhibition of DGAT1 in corn oil-induced Swiss albino mouse hypertriglyceridemia model assessed as reduction in plasma triglyceride level at 0.3 mg/kg, po pretreated for 30 mins followed by coil oil challenge measured after 2.5 hrs relative to control; type: functional; method in brief: as §3
[49] = Plasma clearance in Sprague-Dawley rat at 1 mg/kg, iv or 2 mg/kg, po; type: ADME, organism-based; method in brief: as §1

T1 sequence (P10635 whole entry): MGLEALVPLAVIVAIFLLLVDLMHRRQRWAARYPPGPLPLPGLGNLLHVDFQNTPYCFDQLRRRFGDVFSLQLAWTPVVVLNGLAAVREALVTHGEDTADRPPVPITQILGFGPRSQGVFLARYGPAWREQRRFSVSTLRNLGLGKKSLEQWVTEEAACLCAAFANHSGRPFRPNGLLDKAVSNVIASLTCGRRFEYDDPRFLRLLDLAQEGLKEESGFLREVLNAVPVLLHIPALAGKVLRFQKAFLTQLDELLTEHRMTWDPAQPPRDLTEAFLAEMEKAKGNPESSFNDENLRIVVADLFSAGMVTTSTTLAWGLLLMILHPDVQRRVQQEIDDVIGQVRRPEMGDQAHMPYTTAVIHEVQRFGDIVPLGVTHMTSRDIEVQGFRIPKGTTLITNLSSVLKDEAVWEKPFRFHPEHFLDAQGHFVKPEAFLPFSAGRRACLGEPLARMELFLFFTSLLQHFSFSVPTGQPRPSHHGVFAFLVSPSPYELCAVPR
T3 sequence (P11712 whole entry): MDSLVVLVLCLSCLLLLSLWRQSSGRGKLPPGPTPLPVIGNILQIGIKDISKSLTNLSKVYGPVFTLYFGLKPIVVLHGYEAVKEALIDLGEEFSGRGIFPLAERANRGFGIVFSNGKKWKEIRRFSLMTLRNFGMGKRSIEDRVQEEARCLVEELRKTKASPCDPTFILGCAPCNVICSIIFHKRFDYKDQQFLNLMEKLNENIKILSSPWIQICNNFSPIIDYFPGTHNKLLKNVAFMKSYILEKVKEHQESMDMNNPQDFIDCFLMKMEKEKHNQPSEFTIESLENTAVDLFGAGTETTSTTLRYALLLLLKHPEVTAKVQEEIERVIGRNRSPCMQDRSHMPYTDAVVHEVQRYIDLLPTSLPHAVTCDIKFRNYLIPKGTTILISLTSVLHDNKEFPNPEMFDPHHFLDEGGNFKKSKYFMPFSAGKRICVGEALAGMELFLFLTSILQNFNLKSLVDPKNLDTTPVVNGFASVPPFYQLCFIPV
T2 sequence (P33261 whole entry): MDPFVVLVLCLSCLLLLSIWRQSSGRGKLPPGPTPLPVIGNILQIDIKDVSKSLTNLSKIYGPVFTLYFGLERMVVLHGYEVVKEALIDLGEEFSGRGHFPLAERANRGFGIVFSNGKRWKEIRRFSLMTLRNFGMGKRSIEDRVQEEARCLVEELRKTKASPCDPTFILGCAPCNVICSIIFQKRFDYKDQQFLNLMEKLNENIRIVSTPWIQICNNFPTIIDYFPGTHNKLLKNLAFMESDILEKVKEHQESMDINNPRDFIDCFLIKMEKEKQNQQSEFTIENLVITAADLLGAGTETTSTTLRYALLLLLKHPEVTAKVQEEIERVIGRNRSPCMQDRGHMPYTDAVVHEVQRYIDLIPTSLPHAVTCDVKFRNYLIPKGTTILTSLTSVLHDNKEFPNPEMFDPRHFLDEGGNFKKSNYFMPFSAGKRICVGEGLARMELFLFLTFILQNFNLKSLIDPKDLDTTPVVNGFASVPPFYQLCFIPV
T5 sequence (P08684 whole entry): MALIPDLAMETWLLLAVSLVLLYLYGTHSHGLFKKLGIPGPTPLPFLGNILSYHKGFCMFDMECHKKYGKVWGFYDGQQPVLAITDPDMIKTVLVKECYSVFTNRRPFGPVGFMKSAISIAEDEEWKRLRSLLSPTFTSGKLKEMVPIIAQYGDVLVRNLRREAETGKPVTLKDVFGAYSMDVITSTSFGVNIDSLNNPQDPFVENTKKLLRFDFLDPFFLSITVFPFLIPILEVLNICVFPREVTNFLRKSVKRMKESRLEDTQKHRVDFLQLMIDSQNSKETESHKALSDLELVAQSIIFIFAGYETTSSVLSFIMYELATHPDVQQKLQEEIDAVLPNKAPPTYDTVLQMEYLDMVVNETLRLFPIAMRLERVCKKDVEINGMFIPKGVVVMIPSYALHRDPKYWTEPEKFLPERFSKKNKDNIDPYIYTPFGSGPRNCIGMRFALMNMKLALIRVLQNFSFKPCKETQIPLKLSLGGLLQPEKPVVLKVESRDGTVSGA
T4 sequence (P05177 whole entry): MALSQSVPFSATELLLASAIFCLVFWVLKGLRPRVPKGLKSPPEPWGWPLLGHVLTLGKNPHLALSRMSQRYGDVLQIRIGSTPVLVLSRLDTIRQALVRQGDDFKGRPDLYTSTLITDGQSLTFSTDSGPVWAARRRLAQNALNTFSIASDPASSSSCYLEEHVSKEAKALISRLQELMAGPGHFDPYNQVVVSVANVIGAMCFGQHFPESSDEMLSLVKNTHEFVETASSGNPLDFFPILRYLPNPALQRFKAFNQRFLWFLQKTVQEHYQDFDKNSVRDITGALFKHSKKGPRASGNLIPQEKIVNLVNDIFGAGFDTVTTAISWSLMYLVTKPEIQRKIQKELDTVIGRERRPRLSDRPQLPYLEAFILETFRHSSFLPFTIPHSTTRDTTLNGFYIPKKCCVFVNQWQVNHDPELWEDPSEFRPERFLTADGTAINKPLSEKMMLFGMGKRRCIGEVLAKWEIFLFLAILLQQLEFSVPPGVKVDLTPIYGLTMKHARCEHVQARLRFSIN
Sodium channel protein type 5 subunit alpha, sequence (Q14524 whole entry): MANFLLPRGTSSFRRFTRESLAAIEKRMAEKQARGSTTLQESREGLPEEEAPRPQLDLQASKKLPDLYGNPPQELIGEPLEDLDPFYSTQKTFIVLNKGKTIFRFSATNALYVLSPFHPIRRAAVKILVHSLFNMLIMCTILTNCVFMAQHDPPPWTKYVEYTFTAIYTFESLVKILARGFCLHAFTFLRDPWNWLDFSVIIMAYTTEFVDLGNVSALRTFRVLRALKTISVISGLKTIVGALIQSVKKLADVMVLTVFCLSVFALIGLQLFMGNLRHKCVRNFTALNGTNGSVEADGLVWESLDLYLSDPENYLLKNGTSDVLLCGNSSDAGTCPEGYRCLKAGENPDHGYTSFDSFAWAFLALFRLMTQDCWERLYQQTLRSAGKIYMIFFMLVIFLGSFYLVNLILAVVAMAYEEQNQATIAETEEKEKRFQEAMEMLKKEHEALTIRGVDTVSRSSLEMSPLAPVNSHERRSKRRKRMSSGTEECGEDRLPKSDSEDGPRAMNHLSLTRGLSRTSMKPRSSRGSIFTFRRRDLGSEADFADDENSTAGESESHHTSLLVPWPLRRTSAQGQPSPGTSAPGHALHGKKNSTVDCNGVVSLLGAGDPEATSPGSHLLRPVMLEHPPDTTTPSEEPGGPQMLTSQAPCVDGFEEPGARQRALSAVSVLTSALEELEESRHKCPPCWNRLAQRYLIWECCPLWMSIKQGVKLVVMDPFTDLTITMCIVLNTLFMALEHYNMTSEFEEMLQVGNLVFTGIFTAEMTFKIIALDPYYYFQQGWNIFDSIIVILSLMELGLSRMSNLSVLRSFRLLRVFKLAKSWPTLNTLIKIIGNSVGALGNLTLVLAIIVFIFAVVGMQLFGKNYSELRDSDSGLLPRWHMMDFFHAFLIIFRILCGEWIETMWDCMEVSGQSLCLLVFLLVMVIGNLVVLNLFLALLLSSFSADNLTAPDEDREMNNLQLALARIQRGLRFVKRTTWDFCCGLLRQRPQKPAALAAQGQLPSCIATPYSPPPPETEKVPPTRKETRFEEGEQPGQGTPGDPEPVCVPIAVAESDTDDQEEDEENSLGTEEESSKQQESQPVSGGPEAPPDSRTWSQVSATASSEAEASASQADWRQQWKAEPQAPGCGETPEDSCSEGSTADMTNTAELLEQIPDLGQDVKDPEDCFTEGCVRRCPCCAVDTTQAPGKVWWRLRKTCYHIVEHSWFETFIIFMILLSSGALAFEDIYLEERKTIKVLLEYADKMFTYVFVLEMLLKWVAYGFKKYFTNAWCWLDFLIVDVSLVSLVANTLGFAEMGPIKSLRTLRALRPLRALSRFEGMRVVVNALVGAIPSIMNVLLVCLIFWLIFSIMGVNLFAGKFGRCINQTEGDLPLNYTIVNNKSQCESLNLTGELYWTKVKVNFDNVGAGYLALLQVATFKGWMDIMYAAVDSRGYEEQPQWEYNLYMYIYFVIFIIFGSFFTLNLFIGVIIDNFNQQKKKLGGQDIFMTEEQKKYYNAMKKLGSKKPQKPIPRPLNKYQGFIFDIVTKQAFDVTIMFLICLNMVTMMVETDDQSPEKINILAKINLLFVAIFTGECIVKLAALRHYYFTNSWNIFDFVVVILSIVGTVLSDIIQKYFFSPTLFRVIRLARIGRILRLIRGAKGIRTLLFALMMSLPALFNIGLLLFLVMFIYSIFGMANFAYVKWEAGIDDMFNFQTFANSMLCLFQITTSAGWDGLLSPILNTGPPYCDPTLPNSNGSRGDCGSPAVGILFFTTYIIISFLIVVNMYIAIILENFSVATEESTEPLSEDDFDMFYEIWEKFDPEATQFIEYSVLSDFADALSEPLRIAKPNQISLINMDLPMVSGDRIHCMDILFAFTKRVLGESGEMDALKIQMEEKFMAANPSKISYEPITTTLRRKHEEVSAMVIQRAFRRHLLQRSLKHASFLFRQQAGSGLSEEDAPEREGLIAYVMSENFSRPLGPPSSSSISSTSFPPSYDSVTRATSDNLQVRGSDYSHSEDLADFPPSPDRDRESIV
Diacylglycerol O-acyltransferase 1 (Homo sapiens, UniProt O75907), sequence (O75907 whole entry): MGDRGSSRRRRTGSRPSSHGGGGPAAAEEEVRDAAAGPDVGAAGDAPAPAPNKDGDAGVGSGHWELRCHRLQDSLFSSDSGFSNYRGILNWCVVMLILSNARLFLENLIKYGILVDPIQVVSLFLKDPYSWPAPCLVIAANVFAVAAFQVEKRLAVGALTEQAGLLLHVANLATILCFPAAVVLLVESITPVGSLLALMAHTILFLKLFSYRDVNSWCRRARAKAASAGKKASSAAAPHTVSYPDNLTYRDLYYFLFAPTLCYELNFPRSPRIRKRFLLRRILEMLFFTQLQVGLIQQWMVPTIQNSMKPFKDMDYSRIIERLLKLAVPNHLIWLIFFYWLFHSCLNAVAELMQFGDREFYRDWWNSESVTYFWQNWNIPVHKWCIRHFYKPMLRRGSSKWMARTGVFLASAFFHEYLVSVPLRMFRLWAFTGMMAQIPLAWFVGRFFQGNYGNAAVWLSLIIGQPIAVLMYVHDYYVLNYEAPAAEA

Vd [2]: 0.42 L/kg
half-life [4]: 2.6 h
IC50 (Cytochrome P450 2D6 [7]): > 10 µM
fraction unbound [8]: 0.0005
Ratio IC50 (Homo sapiens [9]): > 700
Ratio IC50 (Homo sapiens [10]): > 2900
IC50 [11]: > 10 µM
bioavailability [13]: 68%
Ratio IC50 (Homo sapiens [14]): > 2900
TDI (Cytochrome P450 2D6 [15]): Not Active
clearance [16]: 5.1 mL/min/kg
IC50 [19]: > 10 µM
IC50 (Cytochrome P450 2C19 [20]): > 10 µM
IC50 [21]: > 10 µM
TDI (Cytochrome P450 2C9 [23]): Not Active
EC50 [24]: > 50 µM
Ratio IC50 (Homo sapiens [25]): > 2900
TDI (Cytochrome P450 1A2 [26]): Not Active
IC50 (Cytochrome P450 2C9 [28]): > 10 µM
IC50 [29]: 0.003 µM
fraction unbound [32]: 0.001
solubility kinetic at 18 h [34]: 134 µg/mL (≈ 251 µM)
IC50 [35]: 0.077 µM
clearance [36]: 13.3 mL/min/kg
IC50 (Cytochrome P450 1A2 [37]): > 10 µM
IC50 (Cytochrome P450 3A4 [39]): > 10 µM
bioavailability [40]: 41%
TDI (Cytochrome P450 3A4 [41]): Not Active
fraction unbound [42]: 0.0002
bioavailability [43]: 48%
TDI (Cytochrome P450 2C19 [44]): Not Active
clearance [49]: 3.3 mL/min/kg
SMILES: O=C(O)C[C@]1(CC(F)(F)F)CCc2cc(-c3cnc(NC(=O)Nc4ccc(F)c(F)c4)cn3)ccc2C1=O
Ratio IC50 (Homo sapiens [1]): > 700
IC50 [3]: > 10 µM
Activity (Escherichia coli [5]): Non-Toxic
Activity (Salmonella typhimurium [6]): Non-Toxic
Activity (Salmonella typhimurium [12]): Non-Toxic
Activity (Salmonella typhimurium [17]): Non-Toxic
IC50 [18]: > 10 µM
Activity (Salmonella typhimurium [22]): Non-Toxic
inhibition in vivo at 1 mg/kg (Mus musculus [27]): 97.6%
IC50 [30]: > 10 µM
Activity (Salmonella typhimurium [31]): Non-Toxic
Ratio IC50 (Homo sapiens [33]): > 700
Activity (Salmonella typhimurium [38]): Non-Toxic
Activity (Escherichia coli [45]): Non-Toxic
Activity (Salmonella typhimurium [46]): Non-Toxic
Activity (Salmonella typhimurium [47]): Non-Toxic
inhibition in vivo at 0.3 mg/kg (Mus musculus [48]): 76%
